The results in this text go back to ChEMBL document CHEMBL1154009, “Identification, synthesis and SAR of amino substituted pyrido[3,2b]pyrazinones as potent and selective PDE5 inhibitors” (Bioorg Med Chem Lett, 2009).

A short description of series [1]: Inhibition of PDE11.
Series [2] has as its target cGMP-specific 3',5'-cyclic phosphodiesterase (Homo sapiens, UniProt O76074). The experiment in a line: Inhibition of PDE5.
Series [3] can be described thus: Inhibition of PDE6.
Series [4] in a line: Aqueous solubility at pH 7.4. The series is classed as physicochemical. The note with it: aqueous medium.
A short description of series [5]: Selectivity ratio of IC50 for PDE11 to IC50 for PDE5.
A short description of series [6]: Selectivity ratio of IC50 for PDE6 to IC50 for PDE5.
Series [7] in a line: Half life in Sprague-Dawley rat at 2 mg/kg, po and 2mg/kg, iv. The series is classed as ADME, organism-based. The note with it: in vivo. The arrangement: dose 2 mg/kg, route oral. An outline of the steps:
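Sprague Dawley rats (n = 3) dosed IV at 2 mpk in 70% PEG400/20% 0.05 M citrate buffer/10% ethanol, pH 5.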

As to `O=c1c(NCC2CCOCC2)nc2ccc(-c3ccc(F)cc3)nc2n1Cc1ccccn1`, the IC50 in series [1] worked out at 970 nM; in series [2], 20.3 nM; in series [3] it was 920 nM.
In the same order, the values of `O=c1c(NCC2CCOCC2)nc2ccc(-c3ccc(F)cc3)nc2n1Cc1cccnc1` are 474 nM, 2.5 nM and 375 nM.
For the compound `COc1ccc(-c2ccc3nc(NCC(=O)N(C)C)c(=O)n(CC4CCCCC4)c3n2)cn1`, the 50% inhibitory concentration (IC50) in series [1] is 7.7 nM; in series [2], 0.3 nM; in series [3] it was 72 nM.
In the same order, the values of `COc1ccc(Cn2c(=O)ccc3ccc(-c4ccncc4)cc32)cc1` are 41 nM, 25 nM and 150 nM.
`Nc1nc2ccc(-c3ccc(F)cc3)nc2n(CC2CCCCC2)c1=O`: the half-inhibitory concentration (IC50) in series [1] turned out to be 145 nM; in series [2], 28.5 nM; in series [3], 114 nM.
Turning to `CCCn1ccc(=O)c2c(N)nc(-c3ccccc3)cc21`, the IC50 in series [2] is 51 nM; in series [3], 6 nM.
For `COc1ccc(-c2ccc3nc(NCCN4CCOCC4)c(=O)n(CC4CCCCC4)c3n2)cn1`, the figures for the IC50 in series [1], in series [2] and in series [3] were 5.9 nM, 0.4 nM and 25.2 nM, respectively. This compound also had a solubility in series [4] of less than 3 µM.
For the compound `CC(C)OCCn1c(=O)c(NCCN2CCOCC2)nc2ccc(-c3ccc(F)c(F)c3)nc21`, the 50% inhibitory concentration (IC50) in series [1] came out at 1660 nM; in series [2], 52.5 nM; in series [3] it was 979 nM.
Take `COc1ncc(-c2ccc3nc(NCC4CCOCC4)c(=O)n(CC4CCCCC4)c3n2)cn1`: the values for the IC50 in series [1], in series [2] and in series [3] were 8.2 nM, 0.3 nM and 36.3 nM, respectively.
Consider `CCCOCCn1c(=O)c(NCCN2CCOCC2)nc2ccc(-c3ccc(F)cc3)nc21`, for which the IC50 in series [1] was more than 2000 nM; in series [2], 33.3 nM; in series [3], 1850 nM.
With `CCCCCN1C(=O)CN(C)c2ncc(-c3ccc(F)c(F)c3)cc21`, the figures for the half-inhibitory concentration (IC50) in series [1], in series [2] and in series [3] were more than 2000 nM, 43 nM and 1160 nM, respectively.
As to `O=c1c(NCC2CCOCC2)nc2ccc(-c3ccc(O)nc3)nc2n1CC1CCCCC1`, the figures for the IC50 in series [1], in series [2] and in series [3] were 79.2 nM, 2.9 nM and 112 nM, respectively.
On to `CCCOCCn1c(=O)c(NCC2CCOCC2)nc2ccc(-c3ccc(OC)nc3)nc21`, for which the Ratio IC50 was more than 600 in series [5] and more than 100 in series [6]. The IC50 in series [1] is 1230 nM; in series [2], 2.3 nM; in series [3] it was 350 nM.
For the compound `COc1ccc(Cn2c(=O)c(NCCN3CCOCC3)nc3ccc(-c4ccc(F)c(F)c4)nc32)cc1`, in series [5], the Ratio IC50 turned out to be 100. Also, the IC50 in series [1] was 482 nM; in series [2], 2 nM; in series [3] it was 11.6 nM.
Take `CCCOCCn1c(=O)c(NCCN2CCOCC2)nc2ccc(-c3ccc(=O)[nH]c3)nc21`: in series [2], the concentration for half-maximal inhibition (IC50) worked out at 534 nM.
As to `O=c1c(NCCN2CCOCC2)nc2ccc(-c3ccc(F)cc3)nc2n1CC1CCCCC1`, the half-inhibitory concentration (IC50) in series [1] came to 405 nM; in series [2], 4.6 nM; in series [3], 240 nM. For the same compound, in series [6], the Ratio IC50 is more than 100.
For `O=c1c(NCC2CCOCC2)nc2ccc(-c3ccc(F)cc3)nc2n1CC1CCCCC1`, the IC50 in series [1] was 324 nM; in series [2] it was 3 nM; in series [3] it was 459 nM. Moreover, in series [6], the Ratio IC50 is more than 100.
For `CCCOCCn1c(=O)c(NCC2CCOCC2)nc2ccc(-c3ccc(F)cc3)nc21`, the figures for the half-maximal inhibitory concentration (IC50) in series [1], in series [2] and in series [3] were more than 2000 nM, 22.4 nM and more than 2000 nM, respectively.
In the case of `CCCOCCn1c(=O)c(NCCN2CCOCC2)nc2ccc(-c3c(C)noc3C)nc21`, the half-maximal inhibitory concentration (IC50) was more than 2000 nM in series [1], 36.5 nM in series [2] and 1980 nM in series [3].
The compound `CC(C)Cn1c(=O)c(NCC2CCOCC2)nc2ccc(-c3ccc(F)cc3)nc21` yielded a 50% inhibitory concentration (IC50) in series [2] of 224 nM.
For the compound `CN(C)C(=O)CNc1nc2ccc(-c3ccc(F)cc3)nc2n(CC2CCCCC2)c1=O`, the IC50 in series [1] is 90.9 nM; in series [2], 3.5 nM; in series [3], more than 2000 nM.
As for `O=c1c(NCC2CCOCC2)nc2ccc(-c3ccncc3)nc2n1CC1CCCCC1`, the IC50 in series [1] turned out to be 36.5 nM; in series [2], 0.9 nM; in series [3], 33.5 nM.
`O=c1c(NCc2cccnc2)nc2ccc(-c3ccc(F)cc3)nc2n1CC1CCCCC1`: the IC50 in series [1] is 558 nM; in series [2], 13.4 nM; in series [3] it was 871 nM.
For the compound `CCOCCn1c(=O)c(NCC2CCOCC2)nc2ccc(-c3ccc(F)cc3)nc21`, the 50% inhibitory concentration (IC50) in series [2] turned out to be 149 nM.
On to `O=c1c(NCCN2CCOCC2)nc2ccc(-c3ccc(F)c(F)c3)nc2n1CC1CCCCC1`, for which the IC50 amounted to 213 nM in series [1], 1.6 nM in series [2] and 195 nM in series [3]. For the same compound, the Ratio IC50 in series [6] is more than 100.
As for `O=c1c(NCC2CCOCC2)nc2ccc(-c3ccc(F)cc3)nc2n1Cc1cc(F)cc(F)c1`, the half-inhibitory concentration (IC50) in series [1] is 390 nM; in series [2] it was 2.7 nM; in series [3] it was 910 nM.
For `CCCOCCn1c(=O)c(NCCN2CCOCC2)nc2ccc(-c3ccc(OC)nc3)nc21`, the values for the Ratio IC50 in series [5] and in series [6] were more than 600 and more than 100, respectively. Besides, the half-life in series [7] is 180 min. Besides, the IC50 in series [1] was 1540 nM; in series [2], 2.4 nM; in series [3], 317 nM.
For `CCCOCCn1c(=O)c(NCC(=O)N(C)C)nc2ccc(-c3ccc(OC)nc3)nc21`, the Ratio IC50 in series [5] was more than 600; in series [6] it was more than 100. The concentration for half-maximal inhibition (IC50) turned out to be 1210 nM in series [1], 14.5 nM in series [2] and 1190 nM in series [3].
`CCCOCCn1c(=O)c(NCC2CCOCC2)nc2ccc(-c3ccncc3)nc21`: the figures for the half-maximal inhibitory concentration (IC50) in series [1], in series [2] and in series [3] were more than 2000 nM, 33.9 nM and 1170 nM, respectively.
For `CCCOCCn1c(=O)c(NCCN2CCOCC2)nc2ccc(-c3cnc(OC)nc3)nc21`, the figures for the IC50 in series [1], in series [2] and in series [3] were more than 2000 nM, 26.7 nM and more than 2000 nM, respectively.
For the compound `Cc1noc(C)c1-c1ccc2nc(NCCN3CCOCC3)c(=O)n(CC3CCCCC3)c2n1`, the IC50 in series [1] stood at 286 nM; in series [2] it was 1 nM; in series [3], 41.6 nM.
Turning to `COc1ccc(-c2ccc3nc(NCC4CCOCC4)c(=O)n(CC4CCCCC4)c3n2)cn1`, the IC50 in series [1] was found to be 8.1 nM; in series [2] it was 0.3 nM; in series [3], 32 nM.
Consider `COc1ccc(Cn2c(=O)c(NCCN3CCOCC3)nc3ccc(-c4ccc(F)cc4)nc32)cc1`, for which, in series [5], the Ratio IC50 was determined as 100. The half-inhibitory concentration (IC50) amounted to 345 nM in series [1], 1.3 nM in series [2] and 10.1 nM in series [3].

One may read the IC50 as the concentration at which inhibition is half-maximal. The solubility is the concentration that dissolves in the medium under given conditions. Read a high solubility as a readily soluble substance. As a reminder, the half-life is the time needed for the level to fall by half in the phase considered.
